Test results: ChEMBL document CHEMBL3352113, “Cytoprotective pyridinol antioxidants as potential therapeutic agents for neurodegenerative and mitochondrial diseases” (Bioorg Med Chem, 2014)
The source made the active and inactive calls. No cut-off for these calls is given here.

Test system: Lymphocyte
Assay: Inhibition of oxidative stress-induced mitochondrial membrane depolarization in diethyl maleate-treated human lymphocytes obtained from FRDA patient assessed as cells with intact mitochondrial membrane potential at 250 nM pretreated for 16 hrs using TMRM by FACS analysis (reference value: 95%)
Assay type: functional
Set-up: scale not given: the % may be the effect or the level left
Details: not given

Q: With `CCCCCCCCCCc1c(C)c(N(C)C)nc(C)c1O` as the compound, how does the Activity read?
A: Its Activity is 78%.

Q: Which Activity does the source give for `CCCCCCCCCCCCCCCCCCCc1nc(N(C)C)c(C)c(C)c1O` here?
A: The Activity was 44%.

Test system: Lymphocyte
Assay: Cytoprotective activity in human lymphocytes obtained from Leigh's syndrome patient assessed as viable cells at 0.1 uM after 16 hrs by trypan blue exclusion assay
Assay type: functional
Details: read-out: Activity
Outline: (§1)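 Lymphocytes from FRDA or Leigh's syndrome patients, grown in RPMI-1640 with 15% fetal calf serum and 2 mM glutamine, kept in log phase. Test agents at 0.1, 0.5 and 2.5 µM; diethyl maleate (DEM) added to deplete glutathione and induce oxidative stress. Viability expressed relative to untreated cells (100%). Values are mean ± SD/SEM as tabulated.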

Q: Which viability at 0.1 µM does the source give for `CCCCCCCCCCc1c(C)c(N(C)C)nc(C)c1O` here?
A: The viability at 0.1 µM was 19%.

Q: Which viability at 0.1 µM does the source give for `CCCCCCCCCCCCCCCCCCCc1nc(N(C)C)c(C)c(C)c1O` here?
A: Its viability at 0.1 µM is 4%.

Organism: Bos taurus
Assay: Inhibition of bovine heart mitochondrial NADH oxidase complex I/III/IV assessed as remaining activity by spectrophotometry relative to untreated control
Details: not given

Q: Which inhibition does the source give for `CCCCCCCCCCc1c(C)c(N(C)C)nc(C)c1O` here?
A: Its inhibition is “Dose-dependent effect”.

Q: For `CCCCCCCCCCCCCCCCCCCc1nc(N(C)C)c(C)c(C)c1O`, which inhibition is on record?
A: Its inhibition is “Dose-dependent effect”.

Organism: Bos taurus
Assay: Inhibition of bovine heart mitochondrial NADH oxidase complex I/III/IV assessed as remaining activity at 5 uM by spectrophotometry relative to untreated control
Details: not given

Q: With `CCCCCCCCCCc1c(C)c(N(C)C)nc(C)c1O` as the compound, how does the Activity read?
A: Its Activity is 35%.

Q: With `CCCCCCCCCCCCCCCCCCCc1nc(N(C)C)c(C)c(C)c1O` as the compound, how does the Activity read?
A: Its Activity is 88%.

Test system: Lymphocyte
Assay: Increase in ATP production in CoQ10-deficient lymphocytes (unknown origin) assessed as cellular ATP level at 25 uM after 48 hrs using luciferin-luciferase reaction by bioluminescence assay relative to control
Assay type: functional
Details: not given
Outline: (§2)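 CoQ10-deficient lymphocyte line GM17932 grown in glucose-free RPMI 1640 with 25 mM galactose, 2 mM glutamine and 10% dialyzed FBS, forcing oxidative phosphorylation. Incubated with compounds at 5, 10 or 25 µM for 48 h. Total intracellular ATP measured by luciferin–luciferase reaction, expressed as % of untreated control.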

Q: For `CCCCCCCCCCc1c(C)c(N(C)C)nc(C)c1O`, which Activity is on record?
A: The Activity was 2%.

Q: For `CCCCCCCCCCCCCCCCCCCc1nc(N(C)C)c(C)c(C)c1O`, which Activity is on record?
A: The Activity was 99%.

Organism: Bos taurus
Assay: Inhibition of bovine heart mitochondrial NADH oxidase complex I/III/IV assessed as remaining activity at 10 uM by spectrophotometry relative to untreated control
Details: not given

Q: For `CCCCCCCCCCc1c(C)c(N(C)C)nc(C)c1O`, which Activity is on record?
A: The Activity was 8%.

Q: With `CCCCCCCCCCCCCCCCCCCc1nc(N(C)C)c(C)c(C)c1O` as the compound, how does the Activity read?
A: Its Activity is 85%.

Test system: Lymphocyte
Assay: Cytoprotective activity in human lymphocytes obtained from Leigh's syndrome patient assessed as viable cells at 2.5 uM after 16 hrs by trypan blue exclusion assay
Assay type: functional
Details: read-out: Activity
Outline: as §1

Q: With `CCCCCCCCCCc1c(C)c(N(C)C)nc(C)c1O` as the compound, how does the viability at 2.5 µM read?
A: Its viability at 2.5 µM is 86%.

Q: For `CCCCCCCCCCCCCCCCCCCc1nc(N(C)C)c(C)c(C)c1O`, which viability at 2.5 µM is on record?
A: The viability at 2.5 µM was 66%.

Test system: Lymphocyte
Assay: Cytoprotective activity in human lymphocytes obtained from FRDA patient assessed as viable cells at 0.1 uM after 16 hrs by trypan blue exclusion assay
Assay type: functional
Details: read-out: Activity
Outline: as §1

Q: Which viability at 0.1 µM does the source give for `CCCCCCCCCCc1c(C)c(N(C)C)nc(C)c1O` here?
A: Its viability at 0.1 µM is 34%.

Q: Which viability at 0.1 µM does the source give for `CCCCCCCCCCCCCCCCCCCc1nc(N(C)C)c(C)c(C)c1O` here?
A: Its viability at 0.1 µM is 17%.

Organism: Bos taurus
Assay: Inhibition of bovine heart mitochondrial NADH oxidase complex I/III/IV assessed as remaining activity at 1 uM by spectrophotometry relative to untreated control
Details: not given

Q: With `CCCCCCCCCCc1c(C)c(N(C)C)nc(C)c1O` as the compound, how does the Activity read?
A: Its Activity is 49%.

Q: With `CCCCCCCCCCCCCCCCCCCc1nc(N(C)C)c(C)c(C)c1O` as the compound, how does the Activity read?
A: The Activity was 93%.

Test system: Lymphocyte
Assay: Inhibition of ROS generation in diethyl maleate-treated human lymphocytes obtained from FRDA patient compound pretreated at 100 to 500 nM for 16 hrs using DCFH-DA by FACS analysis
Assay type: functional, cell-based
Details: not given
Outline: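 FRDA lymphocytes pretreated with compounds at 100, 250 and 500 nM for 16 h, then given DEM for 80 min to raise ROS. Stained with DCFH-DA for 15 min, then DCF fluorescence read by flow cytometry. Reported as % ROS scavenging; mean ± SEM of three experiments run in duplicate.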

Q: For `CCCCCCCCCCc1c(C)c(N(C)C)nc(C)c1O`, which inhibition is on record?
A: Its inhibition is “Active”.

Q: Which inhibition does the source give for `CCCCCCCCCCCCCCCCCCCc1nc(N(C)C)c(C)c(C)c1O` here?
A: The inhibition was “inactive”.

Test system: Lymphocyte
Assay: Increase in ATP production in CoQ10-deficient lymphocytes (unknown origin) assessed as cellular ATP level at 10 uM after 48 hrs using luciferin-luciferase reaction by bioluminescence assay relative to control
Assay type: functional
Details: not given
Outline: as §2

Q: For `CCCCCCCCCCc1c(C)c(N(C)C)nc(C)c1O`, which Activity is on record?
A: The Activity was 40%.

Q: For `CCCCCCCCCCCCCCCCCCCc1nc(N(C)C)c(C)c(C)c1O`, which Activity is on record?
A: The Activity was 102%.

Test system: Lymphocyte
Assay: Cytoprotective activity in human lymphocytes obtained from FRDA patient assessed as viable cells after 16 hrs by trypan blue exclusion assay
Assay type: functional, cell-based
Details: not given
Outline: as §1

Q: With `CCCCCCCCCCc1c(C)c(N(C)C)nc(C)c1O` as the compound, how does the Activity read?
A: Its Activity is “Dose-dependent effect”.

Q: With `CCCCCCCCCCCCCCCCCCCc1nc(N(C)C)c(C)c(C)c1O` as the compound, how does the Activity read?
A: The Activity was “Dose-dependent effect”.

Test system: Lymphocyte
Assay: Inhibition of oxidative stress-induced mitochondrial membrane depolarization in diethyl maleate-treated human lymphocytes obtained from FRDA patient assessed as cells with intact mitochondrial membrane potential at 100 nM pretreated for 16 hrs using TMRM by FACS analysis (reference value: 95%)
Assay type: functional
Set-up: scale not given: the % may be the effect or the level left
Details: not given

Q: With `CCCCCCCCCCc1c(C)c(N(C)C)nc(C)c1O` as the compound, how does the Activity read?
A: The Activity was 60%.

Q: Which Activity does the source give for `CCCCCCCCCCCCCCCCCCCc1nc(N(C)C)c(C)c(C)c1O` here?
A: Its Activity is 24%.

Test system: Lymphocyte
Assay: Inhibition of oxidative stress-induced mitochondrial membrane depolarization in diethyl maleate-treated human lymphocytes obtained from FRDA patient assessed as cells with intact mitochondrial membrane potential pretreated for 16 hrs using TMRM by FACS analysis
Assay type: functional, cell-based
Details: not given

Q: Which inhibition does the source give for `CCCCCCCCCCc1c(C)c(N(C)C)nc(C)c1O` here?
A: Its inhibition is “Dose-dependent effect”.

Test system: not listed separately
Assay: Metabolic stability in bovine liver microsomes at 25 uM after 30 mins by reverse phase HPLC analysis
Assay type: ADME, Bos taurus
Details: cattle, read-out: Stability
Outline: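 Compounds incubated 30 min with activated bovine liver microsomes. Remaining parent compound quantified by reversed-phase HPLC and expressed as % recovered; mean ± SD.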

Q: Which remaining at 0.5 h, 25 µM does the source give for `CCCCCCCCCCc1c(C)c(N(C)C)nc(C)c1O` here?
A: The remaining at 0.5 h, 25 µM was 70%.

Q: Which remaining at 0.5 h, 25 µM does the source give for `CCCCCCCCCCCCCCCCCCCc1nc(N(C)C)c(C)c(C)c1O` here?
A: The remaining at 0.5 h, 25 µM was 50%.

Test system: Lymphocyte
Assay: Cytoprotective activity in human lymphocytes obtained from FRDA patient assessed as viable cells at 0.5 uM after 16 hrs by trypan blue exclusion assay
Assay type: functional
Details: read-out: Activity
Outline: as §1

Q: With `CCCCCCCCCCc1c(C)c(N(C)C)nc(C)c1O` as the compound, how does the viability at 0.5 µM read?
A: Its viability at 0.5 µM is 84%.

Q: Which viability at 0.5 µM does the source give for `CCCCCCCCCCCCCCCCCCCc1nc(N(C)C)c(C)c(C)c1O` here?
A: Its viability at 0.5 µM is 38%.

Test system: Lymphocyte
Assay: Inhibition of lipid peroxidation in diethyl maleate-treated human lymphocytes obtained from FRDA patient at 100 to 250 nM after 16 hrs using C11-BODIPY581/591 by FACS analysis
Assay type: functional, cell-based
Details: not given
Outline: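 FRDA lymphocytes depleted of glutathione with DEM, probed with C11-BODIPY581/591. Green (oxidized) fluorescence read by flow cytometry at 490/510 nm. Median mean fluorescence taken relative to untreated control and converted to % lipid peroxidation scavenging; mean ± SEM, n = 3.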

Q: For `CCCCCCCCCCc1c(C)c(N(C)C)nc(C)c1O`, which inhibition is on record?
A: The inhibition was “Active”.

Q: Which inhibition does the source give for `CCCCCCCCCCCCCCCCCCCc1nc(N(C)C)c(C)c(C)c1O` here?
A: The inhibition was “inactive”.

Test system: Lymphocyte
Assay: Cytoprotective activity in human lymphocytes obtained from Leigh's syndrome patient assessed as viable cells after 16 hrs by trypan blue exclusion assay
Assay type: functional, cell-based
Details: not given
Outline: as §1

Q: For `CCCCCCCCCCc1c(C)c(N(C)C)nc(C)c1O`, which Activity is on record?
A: The Activity was “Dose-dependent effect”.

Q: For `CCCCCCCCCCCCCCCCCCCc1nc(N(C)C)c(C)c(C)c1O`, which Activity is on record?
A: The Activity was “Dose-dependent effect”.

Test system: Lymphocyte
Assay: Increase in ATP production in CoQ10-deficient lymphocytes (unknown origin) assessed as cellular ATP level at 5 uM after 48 hrs using luciferin-luciferase reaction by bioluminescence assay relative to control
Assay type: functional
Details: not given
Outline: as §2

Q: Which Activity does the source give for `CCCCCCCCCCc1c(C)c(N(C)C)nc(C)c1O` here?
A: The Activity was 87%.

Q: For `CCCCCCCCCCCCCCCCCCCc1nc(N(C)C)c(C)c(C)c1O`, which Activity is on record?
A: The Activity was 102%.

Test system: Lymphocyte
Assay: Cytoprotective activity in human lymphocytes obtained from FRDA patient assessed as viable cells at 2.5 uM after 16 hrs by trypan blue exclusion assay
Assay type: functional
Details: read-out: Activity
Outline: as §1

Q: Which viability at 2.5 µM does the source give for `CCCCCCCCCCc1c(C)c(N(C)C)nc(C)c1O` here?
A: Its viability at 2.5 µM is 86%.

Q: With `CCCCCCCCCCCCCCCCCCCc1nc(N(C)C)c(C)c(C)c1O` as the compound, how does the viability at 2.5 µM read?
A: The viability at 2.5 µM was 76%.

Test system: Lymphocyte
Assay: Inhibition of oxidative stress-induced mitochondrial membrane depolarization in diethyl maleate-treated human lymphocytes obtained from FRDA patient assessed as cells with intact mitochondrial membrane potential at 500 nM pretreated for 16 hrs using TMRM by FACS analysis (reference value: 95%)
Assay type: functional
Set-up: scale not given: the % may be the effect or the level left
Details: not given

Q: Which Activity does the source give for `CCCCCCCCCCc1c(C)c(N(C)C)nc(C)c1O` here?
A: Its Activity is 89%.

Q: With `CCCCCCCCCCCCCCCCCCCc1nc(N(C)C)c(C)c(C)c1O` as the compound, how does the Activity read?
A: Its Activity is 65%.

Test system: Lymphocyte
Assay: Cytoprotective activity in human lymphocytes obtained from Leigh's syndrome patient assessed as viable cells at 0.5 uM after 16 hrs by trypan blue exclusion assay
Assay type: functional
Details: read-out: Activity
Outline: as §1

Q: With `CCCCCCCCCCc1c(C)c(N(C)C)nc(C)c1O` as the compound, how does the viability at 0.5 µM read?
A: Its viability at 0.5 µM is 87%.

Q: For `CCCCCCCCCCCCCCCCCCCc1nc(N(C)C)c(C)c(C)c1O`, which viability at 0.5 µM is on record?
A: Its viability at 0.5 µM is 7%.
